# Measurements gathered from unrelated publications.
# NQO2: Ribosyldihydronicotinamide dehydrogenase [quinone] (NQO2, Homo sapiens, UniProt P16083)
# NPSR1: Neuropeptide S receptor (NPSR1, Homo sapiens, UniProt Q6W5P4)
# MC4R: Melanocortin receptor 4 (MC4R, Homo sapiens, UniProt P32245)
# GRB2: Growth factor receptor-bound protein 2 (GRB2, Homo sapiens, UniProt P62993)
SMILES,target,observed,mode,technique,pH,endpoint,value
NC(=O)N1c2ccccc2C=Cc2ccccc21,NQO2,enzyme activity,inhibitor,absorbance,,Ki,> 500 µM
COc1cccc(C2c3c(ncn(-c4cccc(C)c4)c3=N)Oc3ccc4ccccc4c32)c1 (stereo not drawn),NPSR1,cAMP,antagonist,TR-FRET,,IC50,12.2 µM
Cc1cnc(-c2ccc(-c3ccc(NC(=O)Nc4c(F)cc(F)cc4F)cc3F)c3c2C(=O)NC3)[nH]1,"Tyrosine-protein kinase Fgr (FGR, Homo sapiens, UniProt P09769)",binding,,competition with immobilised ligand,,Kd,83 nM
O=C(NCc1ccccc1)Nc1ncnc2c1C(c1ccccc1)c1c(ccc3ccccc13)O2 (stereo not drawn),NPSR1,calcium signal,antagonist,,,IC50,> 30 µM
CCCC[C@H](NC(=O)[C@H](CO)NC(=O)[C@H](Cc1ccc(O)cc1)NC(=O)[C@H](CO)NC(C)=O)C(=O)N[C@@H](CCC(=O)O)C(=O)N[C@@H](Cc1c[nH]cn1)C(=O)N[C@@H](C)C(=O)N[C@@H](CCCNC(=N)N)C(=O)N[C@@H](Cc1c[nH]c2ccccc12)C(=O)NCC(=O)N[C@@H](CCCCN)C(=O)N1CCC[C@H]1C(=O)N[C@H](C(=O)NCC(=O)N[C@@H](CCCCN)C(=O)N[C@@H](CCCCN)C(=O)N[C@@H](CCCNC(=N)N)C(N)=O)C(C)C,MC4R,ligand displacement in cells,,radioligand,,Ki,> 1 µM
O=C(O)Cc1ccccc1Nc1c(Cl)cccc1Cl,NQO2,enzyme activity,inhibitor,absorbance,,Ki,> 1000 µM
COc1cccc(C2c3c(ncn(-c4ccccc4Cl)c3=N)Oc3ccc4ccccc4c32)c1 (stereo not drawn),NPSR1,cAMP,antagonist,TR-FRET,,IC50,12.2 µM
CNC(=O)[C@@]12C[C@@H]1[C@@H](n1cnc3c(NC4CC4c4ccccc4)nc(C#Cc4ccccc4)nc31)[C@H](O)[C@@H]2O (mixture of isomers),"Sodium-dependent noradrenaline transporter (SLC6A2, Homo sapiens, UniProt P23975)",ligand displacement,,radioligand,,Ki,2.31 µM
N=c1c2c(ncn1Cc1ccccc1)Oc1ccc3ccccc3c1C2c1ccccc1 (stereo not drawn),NPSR1,calcium signal,antagonist,,,IC50,> 30 µM
CC[C@H](C)[C@H](NC(=O)CN)C(=O)N[C@H](C(=O)N[C@@H](CC(N)=O)C(=O)N[C@H](C(=O)N[C@@H](CC(C)C)C(=O)N[C@@H](CCC(N)=O)C(=O)N[C@@H](CCCCN)C(=O)N[C@@H](Cc1ccc(O)cc1)C(=O)N[C@@H](Cc1ccc(O)cc1)C(=O)N[C@@H](CO)C(=O)N[C@@H](CCCNC(=N)N)C(=O)N[C@H](C(=O)N[C@@H](CCCNC(=N)N)C(=O)NCC(=O)NCC(=O)N[C@@H](CCCNC(=N)N)C(=O)N[C@@H](CO)C(=O)N[C@@H](C)C(=O)N[C@H](C(=O)N[C@@H](CC(C)C)C(=O)N[C@@H](CO)C(=O)N[C@H]1CSSC[C@@H](C(=O)N[C@@H](CCCNC(=N)N)C(=O)N[C@@H](CCCNC(=N)N)C(=O)N[C@@H](CCCCN)C(=O)N[C@@H](CCCCN)C(N)=O)NC(=O)[C@H](CO)NC(=O)[C@H](CCCCN)NC(=O)[C@H](CCCNC(=N)N)NC(=O)CNC(=O)[C@H](CCCNC(=N)N)NC(=O)[C@H]([C@@H](C)O)NC(=O)[C@H](CO)NC(=O)[C@H](CO)NC(=O)[C@H](CCCCN)NC(=O)CNC(=O)[C@H]([C@@H](C)CC)NC(=O)[C@H](CCC(N)=O)NC(=O)[C@H](CCC(=O)O)NC(=O)[C@H](CCC(=O)O)NC(=O)[C@H](CCCCN)NC(=O)[C@@H]2CCCN2C(=O)[C@H](CC(C)C)NC1=O)C(C)C)C(C)C)[C@@H](C)O)[C@@H](C)CC,MC4R,ligand displacement in cells,,,,Ki,0.292 µM
CCOC(=O)c1ccccc1,"Or67a (Drosophila melanogaster, UniProt Q9VT08)",binding,,MST,,Kd,~500 nM
Nc1ncnc2c1ncn2[C@@H]1O[C@H](COP(=O)(O)OP(=O)(O)OP(=O)(O)O)[C@@H](O)[C@H]1O,"dnaA (Escherichia coli, UniProt P03004, V303M)",binding,,,,Kd,80 nM
COc1cccc(C2c3c(ncn(-c4ccc(Br)cc4)c3=N)Oc3ccc4ccccc4c32)c1 (stereo not drawn),NPSR1,cAMP,antagonist,TR-FRET,,IC50,15.4 µM
CN1CCN(C2=Nc3cc(Cl)ccc3Nc3ccccc32)CC1,NQO2,enzyme activity,inhibitor,,,Ki,746 µM
Nc1ncnc2c1ncn2[C@@H]1O[C@H](COP(=O)(O)OP(=O)(O)OP(=O)(O)OP(=O)(O)OP(=O)(O)OC[C@H]2O[C@@H](n3cnc4c(N)ncnc43)[C@H](O)[C@@H]2O)[C@@H](O)[C@H]1O,"adk (Escherichia coli, UniProt P69441, R131A)",binding,,ITC,,Kd,576 nM
Cc1c(S(=O)(=O)O)oc2c1C(=O)C(=O)c1c-2ccc2c1CCCC2(C)C,"Cholinesterase (BCHE, Homo sapiens, UniProt P06276)",enzyme activity,inhibitor,,,Ki,> 100 µM
N=c1c2c(ncn1CCc1ccccc1)Oc1ccc3ccccc3c1C2c1ccccc1 (stereo not drawn),NPSR1,cAMP,antagonist,TR-FRET,,IC50,4.87 µM
CC(C)(C)c1cc(CN(C(=O)CN(Cc2ccc(Cl)cc2)S(=O)(=O)c2c(F)c(F)c(F)c(F)c2F)c2ccc(C(=O)O)c(O)c2)cc(C(C)(C)C)c1,"Signal transducer and activator of transcription 1-alpha/beta (STAT1, Homo sapiens, UniProt P42224)",cell-free assay,,FP,,Ki,> 60 µM
CCN(CC)CCCC(C)Nc1cnc(C(=O)Nc2ccc(Cl)c3cccnc23)cn1 (stereo not drawn),"Muscarinic acetylcholine receptor M5 (CHRM5, Homo sapiens, UniProt P08912)",cell-free assay,,radioligand,,Ki,0.219 µM
COc1cccc(C2c3c(ncn(-c4ccncc4)c3=N)Oc3ccc4ccccc4c32)c1 (stereo not drawn),NPSR1,calcium signal,antagonist,,,IC50,4.38 µM
COc1ccc(-c2nsc(NC(=O)[C@@H]3C[C@H]3C)c2C)cc1,"Metabotropic glutamate receptor 3 (GRM3, Homo sapiens, UniProt Q14832)",calcium signal,agonist,,,EC50,> 25 µM
O=c1ccc2ccccc2o1,GRB2,binding,,fluorescence,,Kd,5560 nM
COc1ccc(C2c3c(N)nc(Cc4ccccc4)nc3Oc3ccc4ccccc4c32)cc1OC (stereo not drawn),NPSR1,cAMP,antagonist,TR-FRET,,IC50,77.2 µM
CC(C)C[C@H](NC(=O)[C@H](Cc1c[nH]cn1)NC(=O)[C@H](CCCNC(=N)N)NC(=O)[C@H](CCCNC(=N)N)NC(=O)[C@@H](NC(=O)CNC(=O)[C@H](Cc1c[nH]cn1)NC(=O)[C@@H]1CCCN1C(=O)[C@H](CO)NC(=O)[C@@H]1CCCN1)[C@@H](C)O)C(=O)N1CCC[C@H]1C(=O)N[C@@H](CO)C(=O)N1CCC[C@H]1C(=O)N1CCC[C@H]1C(=O)O,GRB2,binding,,NMR,pH 7.6,Kd,400000 nM
